Measured values published in ChEMBL document CHEMBL4513216, “Probing the Open Global Health Chemical Diversity Library for Multistage-Active Starting Points for Next-Generation Antimalarials” (ACS Infect Dis, 2020).

Assay: Toxicity liver stage against HepG2, at 10uM
Type: cell-based
Design: test concentration 10 uM, cell line HepG2-A16-CD81EGFP
Conditions: human, HepG2-A16-CD81EGFP cells; read-out: INHIBITION
In short: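 Uninfected HepG2-A16-CD81EGFP cells, 3 × 10^3 per well, 1536-well, plated on prespotted compound at 10 μM final, parasite-free screening media added to match infected plates; puromycin 10 μM positive, DMSO 0.5% negative; run in parallel with 48 h PbLuc assay at 37 °C, 5% CO2; viability by CellTiter-Glo luminescence, normalized to controls.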

Structure (SMILES) | cytotoxicity at 10 µM [%]
COC(=O)[C@@H]1Cc2[nH]cnc2CN1Cc1cc2ccccc2o1 | 0.994
N#CCCN1CC(O)CN(C(=O)c2cccc(C(F)(F)F)c2)CC1=O (stereo unspecified) | 7.84
O=C(CCCNC(=O)c1cnccn1)Nc1ncc[nH]1 | -41.9
O=S(=O)(c1cccs1)N1CCN(Cc2nc(-c3ccco3)cs2)CC1 | 21.2
O=C(Cc1ccccc1Cl)NCCN1CCC(c2cccs2)CC1 | 6.93
O=C(CN1C(=O)CCC1=O)NCc1nn(C2CCCC2)c2c1CCCC2 | 1.97
c1csc(CN2CCc3nc(N4CCOCC4)nc(NC4CC4)c3C2)n1 | 0.0529
Cn1nnc2c1CCN(S(C)(=O)=O)C2COCC1CC1 (stereo unspecified) | -4.6
c1cncc(-c2ccc3c(c2)CCC32CCNCC2)c1 | -10.3
CC(C)N1c2sc(-c3ccccc3)nc2CC1C(=O)NC1CCCC1 (stereo unspecified) | 10.3
Cc1ccnc(OC[C@@]23CCO[C@@H]2CCN(S(C)(=O)=O)C3)n1 | 9.34
CCOc1cccc2c1OCC(=O)N(c1ccc3c(c1)OCCO3)C2 | 13.1
Oc1nnc(-c2ccccc2)c2sc(N3CCCCC3)nc12 | -1.81
O=c1[nH]nc2c(N3CCOCC3)nccn12 | 9.73
CCS(=O)(=O)N1CCCc2ccc(NC(=O)Cc3ccc(F)cc3)cc21 | 18.6
O=c1c2cc3c(cc2nnn1Cc1ccccc1Cl)OCCO3 | 9.32
Cc1nc(NCCCn2cccn2)c2c(n1)c(C)nn2C | 6.64
CCC(=O)N1CCCC(C(=O)c2cnn(-c3ccc(F)cc3)c2N)C1 (stereo unspecified) | 4.57
CCc1noc(CCC(=O)N[C@@H]2CC[C@@H](n3ccnc3C)[C@@H]2O)n1 | -20.5
COc1ccc(CN(C)[C@@H]2CN(C(=O)c3cncs3)C[C@H]2O)cc1 | -12.4
Cc1cnc(N)c(C(=O)C2CCN(C(=O)c3ccccc3F)CC2)c1 | 9.96
CC(=O)N1CC2(CCN(Cc3ccc(Cl)cc3)C2)Cc2ccccc21 (stereo unspecified) | 7.74
CCC(C)(CC(=O)OC)NCc1cc(C)on1 (stereo unspecified) | -1.88

Structure (SMILES) | cytotoxicity at 10 µM [%]
CSC1(CNC(=O)N(C)Cc2ccc(C)s2)CCOCC1 | -46.5
CCc1ccc(O)c(C(=O)N2CCN(CC(=O)N(CC)CC)CC2)c1 | 4.49
O=C(CN1CCc2cncnc2C1)NC(C1CC1)C1CC1 | -5.42
O=C(Nc1cccnc1)NC1CCN(c2ccccc2OC(F)F)C1 (stereo unspecified) | 12.1
N#Cc1ccc(CN2CCCN(CCCn3cncn3)CC2)cc1 | -2.89
COc1ccc(C(O)CN2CC(n3cc(C)cn3)C2)cc1 (stereo unspecified) | 4.52
Cc1cnn(CC2CCCN2c2ncnc3sccc23)c1 (stereo unspecified) | 44.4
CCN(CC)S(=O)(=O)N1CCCN(CC(=O)NC(C)C)CC1 | 2.75
O=C(CC1CN(Cc2ccccc2)CCO1)NCCN1CCOCC1 (stereo unspecified) | 6.67
N#Cc1ccc(C(=O)NS(=O)(=O)c2ccc(C#N)c(Cl)c2)cc1 | 5.44
Cc1cc(Cl)cc(C)c1CNC1CCN(CC(=O)N(C)C)CC1 | -1.51
CCN(Cc1ccoc1)C(=O)NC1CCN(CC=C(C)C)CC1 | -3.89
CC(=O)N1Cc2ccccc2CC1C(=O)Nc1cc(C)ccn1 (stereo unspecified) | -4.5
Cc1nn(-c2ccccc2)nc1C(=O)NCC(c1ccsc1)N(C)C (stereo unspecified) | -22.3
Cc1cc(N)nc(SC2CCN(c3ccccc3F)C2=O)n1 (stereo unspecified) | -9.51
O=C(NC1(c2nccs2)CCCC1)c1[nH]nc(C2CC2)c1Cl | -24.6
Cc1nc(CNC(=O)NC2CCN(c3cccc(Cl)c3)C2)no1 (stereo unspecified) | 0.636
CC(C)(C)OC(=O)N1CCCN1C(=O)c1cccc2cc[nH]c12 | 2.84
Cc1cc(CN(CCCO)c2ccccc2)on1 | -4.91
Cc1cc(C(=O)NS(=O)(=O)Cc2ccon2)c(C)n1C(C)C | -2.17
OC(CN1CCN(CCOCC(F)(F)F)CC1)c1ccccc1 (stereo unspecified) | -7.99
CCCn1nccc1NC(=O)c1ccc(Cl)c(N2CCNC2=O)c1 | -5.07
CCC(Nc1ccc(CCN2CCCCC2)cc1)C(N)=O (stereo unspecified) | 4.47

Structure (SMILES) | cytotoxicity at 10 µM [%]
NC1CCCN(Cc2cccc(C(F)(F)F)c2)C1=O (stereo unspecified) | 5.85
CC(CNC(=O)c1cnc[nH]1)Oc1ccccc1Br (stereo unspecified) | 2.74
CS(=O)(=O)Cc1nc(CN2CCc3ccccc3CC2)cs1 | -7.73
Cc1ccc(C)c(C(=O)CN2C(=O)c3ccccc3CS2(=O)=O)c1 | -8.42
CNc1cc(N2CCCC2CNCc2ccc(Cl)o2)ncn1 (stereo unspecified) | -11.6
CCOC1CCC2(CCN(C(=O)c3csnn3)CC2)c2ccccc21 (stereo unspecified) | -1.58
O=C(c1ccoc1)N1CCn2cnc(COCC3CC3)c2C1 | -71.9
Cc1nc2[nH]cc(C(=O)N3CCCCC3c3ccc(F)cc3)c(=O)n2n1 (stereo unspecified) | 3.63
COc1cccc2c1OCC(Cc1cc(C(=O)N3CCCC3)ccn1)C2 (stereo unspecified) | 5.15
c1cn(-c2ccc(N3CCC(NC4CC4)CC3)cc2)cn1 | 5.16
c1ccc(-c2nnc(N3CCCC4(CCOC4)C3)s2)cc1 (stereo unspecified) | -2.37
Cc1nc(CN(C)Cc2nc(-c3sccc3C)oc2C)no1 | -0.205
CN(Cc1ccc(CCC(C)(C)O)cc1)Cc1cccnc1 | 15
CCN(CC)C(=O)[C@@H]1C[C@H](N)CN1c1nnc(-c2ccccc2)s1 | -51.7
O=C(NCc1ccc2[nH]c(=O)[nH]c2c1)c1ccc(CN2CCCC2)o1 | -0.987
CC(C)N(CCO)C(=O)C1CCC(=O)N(CCc2cccc(F)c2)C1 (stereo unspecified) | -6.95
c1ccc(NCCn2cc(C3CCCNC3)nn2)cc1 (stereo unspecified) | 5.44
Cc1ncc2c(c1CNC(=O)C1(C)CCCO1)CCNC2 (stereo unspecified) | -45.6
Cc1cc(C2CCC2)nc(NCC(C)(C)N2CCCC2)n1 | -0.21
CN(CCNC(=O)c1cnc(-c2ccccc2)nc1)S(C)(=O)=O | 4.3
CCCn1ccnc1CN1CCCC1c1ccccn1 (stereo unspecified) | -7.25
Cc1ccc(C(=O)N2CC(c3cccnc3)C2)cc1N1CCNC1=O | -4.57
CC1=NN(CC(=O)N2CC[C@@H]3[C@@H](CCC(=O)N3CC(C)C)C2)CC1 | 0.88

Structure (SMILES) | cytotoxicity at 10 µM [%]
CCC(C(=O)NCCc1nc(C)cc(C(F)(F)F)n1)n1cccn1 (stereo unspecified) | -9.77
CSCCCNc1ncnc2cccc(F)c12 | 0.721
CCc1ccccc1OCCN1C[C@@H](NS(C)(=O)=O)[C@H](C(C)C)C1 | -47.5
Cn1ccnc1CN1CCN(CC2CC2)[C@@H]2CS(=O)(=O)C[C@@H]21 | 1.02
Nc1ccc(CC2COc3ccccc3C2)cn1 (stereo unspecified) | 0.541
CCC[C@H]1CN(c2nccc(OC)n2)C[C@@H]1NS(=O)(=O)N(C)C | -140
Cc1ccccc1N1CCN(C(=O)CC(C)C)CC1 | -1.26
NC(=O)C1CCN(C(=O)c2cc(S(=O)(=O)N3CCCCC3)cs2)CC1 | -45.1
CN(C)C(=O)c1ccc(C2CCCN2C(=O)CCC2=NNC(=O)CC2)s1 (stereo unspecified) | 9.19
CCn1nc(C)c(CCN2CC3(CCOC3)CCC2=O)c1C (stereo unspecified) | -118
O=C(Cc1ccsc1)N1CCC(Cn2cc(CCO)nn2)CC1 | 1.67
CCNc1ncc(C(=O)NCCc2csc(-c3ncccn3)n2)cn1 | 19.9
COc1cc(C)sc1C(=O)N1CC(c2cccnc2)C1 | -8.97
CC1CN(C)CCN1C(=O)c1ccn(-c2ccc(F)cc2)n1 (stereo unspecified) | -5.3
CCN(CC)Cc1ccc(C(=O)N2CCCC2c2cnn(C)c2)o1 (stereo unspecified) | 3.51
CCOCCCn1c(NC(=O)c2cnc(C)s2)nc2ccccc21 | -30
NC(=O)C1CCN(C(=O)c2ccc(OCc3cscn3)cc2)CC1 | -10.6
CN(C)C(=O)C1CCN(Cc2csc(C(C)(C)C)n2)CC1 | -23
CC(Cn1cccn1)NCc1ccc(OCc2ccncc2)cc1 (stereo unspecified) | -29.9
CC(C)Oc1ccccc1NC(=O)N1CCC(n2cncn2)CC1 | -3.67
CC(c1nc(C2CC2)no1)N1CCN(Cc2ccc(C#N)cc2)CC1 (stereo unspecified) | 3.71
CC(NC(=O)NCCNc1ncccn1)c1cccs1 (stereo unspecified) | -0.447
NC(=O)c1cc(C2CCCN(C(=O)CCc3ccsc3)C2)n[nH]1 (stereo unspecified) | -5.79

Structure (SMILES) | cytotoxicity at 10 µM [%]
Cc1cnn(CCNCC(=O)NCCOc2ccccc2)c1 | -14
O=C(CN1CCCC1Cn1cncn1)NCCc1c(F)cccc1F (stereo unspecified) | -6.24
CN(Cc1ccccc1)CC(O)Cn1cnc2ccsc2c1=O (stereo unspecified) | -2.89
Cc1cc(NC(=O)CCN2CCCC2Cn2cncn2)no1 (stereo unspecified) | 4.26
CC(=O)Nc1ccc(S(=O)(=O)NC(=O)CCC2CCCO2)cc1 (stereo unspecified) | -5.11
Cc1c(C)n(CC(O)CN2CCOCC2)c2c(Cl)cccc12 (stereo unspecified) | 0.829
Cn1cncc1C(=O)N1C[C@@H]2CCN(c3cnccn3)C[C@@H]2C1 | -96.6
CC(C)CC(=O)N1CCC2(CC1)COCCN2Cc1ccc(F)cc1 | -77.1
Cc1cc(C(=O)N2CCCC3(COCCN(CCN(C)C)C3)C2)no1 (stereo unspecified) | 3.22
Cc1noc(C)c1CN1CCc2ncc(CN(C)C)n2CC1 | 8.46
CCO[C@@H]1C[C@H]2CN(S(=O)(=O)c3cccs3)CCN2C1 | 8.52
O=C(C[C@@H]1COC[C@H]2CN(C3CCCC3)C[C@@H]12)N1CCCCO1 | 7.92
COCC1c2c(cnn2C)CCN1C(=O)c1cscn1 (stereo unspecified) | -101
COc1c(CNCc2ccc(C(=O)N(C)C)cc2)c(C)nn1C | 1.64
COc1ccc(CN2CCCn3cnc(COC(C)C)c3C2)cc1 | -74.9
CN(C)S(=O)(=O)N1CC[C@]2(C[C@H](OCc3ccccn3)CO2)C1 | 11.6
c1coc(COCc2ncn3c2CN(Cc2cccs2)CCC3)c1 | -76.2
CCCC(=O)N1CC[C@@H]2[C@H](CC1)N(Cc1cccc(C)n1)CCS2(=O)=O | -2.88
CCn1c(Cn2cncn2)nnc1C1CCN(CC2[C@H]3CNC[C@@H]23)CC1 (stereo partly specified) | 6.77
